Experimental data collected from several papers.
Compare with care: the assays were run in different laboratories.
Target: Death-associated protein kinase 3 (DAPK3, Homo sapiens, UniProt O43293)

For Cn1cc(-c2cccc(N3CCc4c(sc5c4CC(C)(C)C5)C3=O)c2CO)cc(Nc2ccncn2)c1=O, the inhibition was -6% (enzyme activity, inhibitor; 1 µM).
With Nc1ncc(-c2nc(N3CCOCC3)nc(N3CCOCC3)n2)c(C(F)F)n1 the remaining binding was 80% (binding, competition with immobilised ligand; 10 µM).
COc1ncccc1-c1cnn2ccc(N3CCN(C(=O)OC(C)C)CC3)nc12 gave a remaining binding of 98% (binding, competition with immobilised ligand; 1 µM).
Cc1nn(C)cc1-c1nc2c(N3CCN(Cc4ccc(Cl)cc4)CC3)c(Cl)cnc2[nH]1 gave a remaining binding of 84% (binding, competition with immobilised ligand; 1 µM).
For CC(C)(C)c1cc(C=C(C#N)C#N)cc(Br)c1O, the remaining activity was 96.4% (enzyme activity, inhibitor; 0.5 µM).
For Cn1cc(-c2cc(F)cc(N3CCn4c(cc5c4CCCC5)C3=O)c2CO)cc(Nc2ccc(N3CCN(C4COC4)CC3)cn2)c1=O, the inhibition was 3% (enzyme activity, inhibitor; 0.1 µM).
O=c1[nH]c2ccccc2n1C1CCN(Cc2ccc(-c3[nH]c4cc5ncnc5cc4nc3-c3ccccc3)cc2)CC1 has a remaining signal of 106% (cell-free assay; 0.5 µM).
The remaining binding of Cn1cncc1[C@](O)(COc1ccc(C#N)cc1-c1ccc(OC(F)(F)F)cc1)c1ccc(C#N)cc1 is reported as 88% (cell-free assay, competition with immobilised ligand; 1 µM).
